Data from paper PMC4277779 (Journal of the American Chemical Society, 2014).
Non-standard residues stand in square brackets, D forms with d. No end group written: not given here. Orn = NCCC[C@H](N)C(=O)O

Experiments:
[1] = ΔδCαH-based β-hairpin population and thermodynamic analysis by NMR; assay type: physicochemical; conditions: relative to parent peptide I, 4 °C, pH 3.8; for ΔΔGfold: calculated for each reporter position and averaged
Outline: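 NMR samples were prepared in 100 mM acetate buffer, pH 3.8.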

[2] = Far-UV circular dichroism: effects of pH and temperature; assay type: physicochemical; conditions: 4 to 20 to 37 °C, phosphate buffer
Outline: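 Far-UV CD spectra of the test peptides were recorded in phosphate buffer (pH 7.0) and in the NMR buffer (100 mM acetate, pH 3.8). A temperature series at 4, 20 and 37 °C was run in phosphate buffer.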

[3] = 4 °C, cited from earlier work
[4] = aqueous buffer pH 3.8, ref 9a (Syud et al.)

Substance	effect of residue replacement on β-hairpin population (in words) [1]	ΔΔGfold [1]	effect of temperature on far UV CD (in words) [2]	population of the β-hairpin conformation ([3]; aqueous buffer pH 3.8, NMR, ref 9b)	β-hairpin population at reporter position Ile 10 [3, 4]	β-hairpin population at reporter position Orn 8 [3, 4]	β-hairpin population at reporter position Val 3 [3, 4]	β-hairpin population at reporter position Val 5 [3, 4]
Arg-Tyr-Val-Glu-Val-DPro-Gly-Orn-TS+-Ile-Leu-Gln-NH2 [Peptide III]	enhanced β-hairpin population	–0.5 ± 0.4 kcal/mol	does not significantly alter	–	–	–	–	–
Arg-Tyr-Val-TS--Val-DPro-Gly-Orn-Lys-Ile-Leu-Gln-NH2 [Peptide IV]	enhanced β-hairpin population	–0.6 ± 0.3 kcal/mol	does not significantly alter	–	–	–	–	–
Arg-Tyr-Val-Glu-Val-DPro-Gly-Orn-TO+-Ile-Leu-Gln-NH2 [Peptide II]	little effect on β-hairpin population	+0.1 ± 0.2 kcal/mol	–	–	–	–	–	–
RYVEV[dP]G[Orn]KILQ-NH2 [Peptide I]	–	–	does not significantly alter	~68%	59%	65%	70%	76%
